Test results: ChEMBL document CHEMBL1135657, “Novel dual inhibitors of AChE and MAO derived from hydroxy aminoindan and phenethylamine as potential treatment for Alzheimer's disease” (J Med Chem, 2002)

Columns and labels:
Acetylcholinesterase [1] = biological target: T1, Acetylcholinesterase (Homo sapiens, UniProt P22303); assay: In vitro inhibitory concentration against purified Acetylcholinesterase of human erythrocytes; value ranges from 7.5-19.5
[2] = biological target: T2, Amine oxidase [flavin-containing] B (Rattus norvegicus, UniProt P19643); assay: In vitro inhibitory concentration against Monoamine oxidase B of rat brain homogenates; value ranges from 30-230; format: tissue-based
T2 sequence (P19643 whole entry): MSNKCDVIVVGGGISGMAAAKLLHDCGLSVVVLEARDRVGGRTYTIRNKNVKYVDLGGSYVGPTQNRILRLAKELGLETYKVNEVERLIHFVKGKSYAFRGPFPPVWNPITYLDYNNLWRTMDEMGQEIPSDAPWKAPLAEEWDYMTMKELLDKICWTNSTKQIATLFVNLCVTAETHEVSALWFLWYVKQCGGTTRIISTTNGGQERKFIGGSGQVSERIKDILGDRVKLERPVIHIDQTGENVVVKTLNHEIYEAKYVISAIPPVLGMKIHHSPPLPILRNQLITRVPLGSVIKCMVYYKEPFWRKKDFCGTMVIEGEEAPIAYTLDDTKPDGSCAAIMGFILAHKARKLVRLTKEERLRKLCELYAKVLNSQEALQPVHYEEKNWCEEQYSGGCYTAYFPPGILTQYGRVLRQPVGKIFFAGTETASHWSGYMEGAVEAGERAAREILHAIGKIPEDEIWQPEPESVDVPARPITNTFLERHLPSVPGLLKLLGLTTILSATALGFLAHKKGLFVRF

[3] = biological target: T3, Amine oxidase [flavin-containing] A (Rattus norvegicus, UniProt P21396); assay: In vitro inhibitory concentration against Monoamine oxidase A of rat brain homogenates; value ranges from 150-320; format: tissue-based
T3 sequence (P21396 whole entry): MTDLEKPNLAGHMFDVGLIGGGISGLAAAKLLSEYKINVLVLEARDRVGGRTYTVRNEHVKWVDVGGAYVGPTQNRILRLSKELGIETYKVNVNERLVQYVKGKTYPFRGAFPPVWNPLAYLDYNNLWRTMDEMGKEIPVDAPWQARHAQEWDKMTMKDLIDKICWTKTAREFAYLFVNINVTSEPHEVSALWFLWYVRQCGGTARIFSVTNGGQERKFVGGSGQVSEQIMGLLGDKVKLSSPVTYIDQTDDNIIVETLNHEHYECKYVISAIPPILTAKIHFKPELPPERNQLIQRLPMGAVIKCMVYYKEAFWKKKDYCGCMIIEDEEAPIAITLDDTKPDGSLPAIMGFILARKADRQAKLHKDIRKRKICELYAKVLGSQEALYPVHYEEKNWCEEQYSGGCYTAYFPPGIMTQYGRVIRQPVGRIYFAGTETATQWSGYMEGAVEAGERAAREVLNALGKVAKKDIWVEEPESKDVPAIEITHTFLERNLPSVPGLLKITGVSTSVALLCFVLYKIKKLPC

Acetylcholinesterase [4] = biological target: T1, Acetylcholinesterase; assay: In vitro inhibitory concentration against purified Acetylcholinesterase of human erythrocytes; value ranges from 26.2-5898
Butyrylcholinesterase [5] = biological target: T4, Butyrylcholinesterase (Equus caballus, UniProt Q9N1N9); assay: In vitro inhibitory concentration against Butyrylcholinesterase of horse serum; value ranges from 0.28-0.30
Method in brief: (§1)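 Ellman assay followed, with 200 µM butyrylthiocholine as substrate. Runs were in triplicate with four-point dose-response curves. IC50 and fiducial limits came from log concentration versus % inhibition.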

[6] = biological target: T2, Amine oxidase [flavin-containing] B; assay: In vitro inhibitory concentration against Monoamine oxidase B of rat brain homogenates; value ranges from 75-200
Butyrylcholinesterase [7] = biological target: T4, Butyrylcholinesterase; assay: In vitro inhibitory concentration against Butyrylcholinesterase of horse serum; value ranges from 7.65-13.2; method in brief: as §1
Acetylcholinesterase [8] = biological target: T1, Acetylcholinesterase; assay: In vitro inhibitory concentration against purified Acetylcholinesterase of human erythrocytes; value ranges from […]-[…]
Acetylcholinesterase [9] = biological target: T1, Acetylcholinesterase; assay: In vitro inhibitory concentration against purified Acetylcholinesterase of human erythrocytes; value ranges from 0.44-0.49
[10] = biological target: T3, Amine oxidase [flavin-containing] A; assay: In vitro inhibitory concentration against Monoamine oxidase A of rat brain homogenates; value ranges from 370-520; format: tissue-based
Acetylcholinesterase [11] = biological target: T1, Acetylcholinesterase; assay: In vitro inhibitory concentration against purified Acetylcholinesterase of human erythrocytes; value ranges from 1.32-2.23
Butyrylcholinesterase [12] = biological target: T4, Butyrylcholinesterase; assay: In vitro inhibitory concentration against Butyrylcholinesterase of horse serum; value ranges from 0.73-0.77; method in brief: as §1
[13] = biological target: T2, Amine oxidase [flavin-containing] B; assay: In vitro inhibitory concentration against Monoamine oxidase B of rat brain homogenates; value ranges from 0.3-1.2; format: tissue-based
[14] = biological target: T3, Amine oxidase [flavin-containing] A; assay: In vitro inhibitory concentration against Monoamine oxidase A of rat brain homogenates; value ranges from 0.09-0.16; format: tissue-based
[15] = biological target: T3, Amine oxidase [flavin-containing] A; assay: In vitro inhibitory concentration against Monoamine oxidase A of rat brain homogenates; value ranges from 4.7-16.8; format: tissue-based
[16] = biological target: T2, Amine oxidase [flavin-containing] B; assay: In vitro inhibitory concentration against Monoamine oxidase B of rat brain homogenates; value ranges from 2.8-8.3; format: tissue-based
Acetylcholinesterase [17] = biological target: T1, Acetylcholinesterase; assay: In vitro inhibitory concentration against purified Acetylcholinesterase of human erythrocytes; value ranges from 0.012-0.014
[18] = biological target: T2, Amine oxidase [flavin-containing] B; assay: In vitro inhibitory concentration against Monoamine oxidase B of rat brain homogenates; format: tissue-based
[19] = biological target: T3, Amine oxidase [flavin-containing] A; assay: In vitro inhibitory concentration against Monoamine oxidase A of rat brain homogenates; value ranges from 5.6-19.6; format: tissue-based
Acetylcholinesterase [20] = biological target: T1, Acetylcholinesterase; assay: In vitro inhibitory concentration against purified Acetylcholinesterase of human erythrocytes; value ranges from 0.18-0.32
Butyrylcholinesterase [21] = biological target: T4, Butyrylcholinesterase; assay: In vitro inhibitory concentration against Butyrylcholinesterase of horse serum; value ranges from 0.16-0.41; method in brief: as §1
[22] = biological target: T2, Amine oxidase [flavin-containing] B; assay: In vitro inhibitory concentration against Monoamine oxidase B of rat brain homogenates; value ranges from 11-52; format: tissue-based
[23] = biological target: T3, Amine oxidase [flavin-containing] A; assay: In vitro inhibitory concentration against Monoamine oxidase A of rat brain homogenates; value ranges from 1.3-5.6; format: tissue-based
[24] = biological target: T2, Amine oxidase [flavin-containing] B; assay: In vitro inhibitory concentration against Monoamine oxidase B of rat brain homogenates; value ranges from 80.-92
[25] = biological target: T3, Amine oxidase [flavin-containing] A; assay: In vitro inhibitory concentration against Monoamine oxidase A of rat brain homogenates; value ranges from 0.22-0.29; format: tissue-based
Acetylcholinesterase [26] = biological target: T1, Acetylcholinesterase
Butyrylcholinesterase [27] = biological target: T4, Butyrylcholinesterase; assay: In vitro inhibitory concentration against Butyrylcholinesterase of horse serum; value ranges from 0.70-0.92; method in brief: as §1
Acetylcholinesterase [28] = biological target: T1, Acetylcholinesterase; remark: listed apart in the source
[29] = biological target: T3, Amine oxidase [flavin-containing] A; assay: In vitro inhibitory concentration against Monoamine oxidase A of rat brain homogenates 47-101; format: tissue-based

T4 sequence (Q9N1N9 whole entry): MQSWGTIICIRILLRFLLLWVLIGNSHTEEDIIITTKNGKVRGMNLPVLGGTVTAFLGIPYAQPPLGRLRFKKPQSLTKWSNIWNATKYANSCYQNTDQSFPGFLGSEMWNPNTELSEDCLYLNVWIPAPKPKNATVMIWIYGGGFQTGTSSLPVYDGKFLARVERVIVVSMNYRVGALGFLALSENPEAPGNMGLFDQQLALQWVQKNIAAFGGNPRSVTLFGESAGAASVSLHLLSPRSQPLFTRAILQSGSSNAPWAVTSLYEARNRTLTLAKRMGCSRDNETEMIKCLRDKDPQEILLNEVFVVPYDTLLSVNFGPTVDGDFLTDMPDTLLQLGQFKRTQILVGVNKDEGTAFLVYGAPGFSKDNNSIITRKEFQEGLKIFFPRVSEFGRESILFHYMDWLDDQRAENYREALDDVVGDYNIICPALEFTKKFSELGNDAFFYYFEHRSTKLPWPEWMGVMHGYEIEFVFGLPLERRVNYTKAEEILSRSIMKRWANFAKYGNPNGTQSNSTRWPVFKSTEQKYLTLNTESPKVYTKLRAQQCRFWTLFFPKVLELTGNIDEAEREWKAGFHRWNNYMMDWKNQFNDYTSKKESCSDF
T1 sequence (P22303 whole entry): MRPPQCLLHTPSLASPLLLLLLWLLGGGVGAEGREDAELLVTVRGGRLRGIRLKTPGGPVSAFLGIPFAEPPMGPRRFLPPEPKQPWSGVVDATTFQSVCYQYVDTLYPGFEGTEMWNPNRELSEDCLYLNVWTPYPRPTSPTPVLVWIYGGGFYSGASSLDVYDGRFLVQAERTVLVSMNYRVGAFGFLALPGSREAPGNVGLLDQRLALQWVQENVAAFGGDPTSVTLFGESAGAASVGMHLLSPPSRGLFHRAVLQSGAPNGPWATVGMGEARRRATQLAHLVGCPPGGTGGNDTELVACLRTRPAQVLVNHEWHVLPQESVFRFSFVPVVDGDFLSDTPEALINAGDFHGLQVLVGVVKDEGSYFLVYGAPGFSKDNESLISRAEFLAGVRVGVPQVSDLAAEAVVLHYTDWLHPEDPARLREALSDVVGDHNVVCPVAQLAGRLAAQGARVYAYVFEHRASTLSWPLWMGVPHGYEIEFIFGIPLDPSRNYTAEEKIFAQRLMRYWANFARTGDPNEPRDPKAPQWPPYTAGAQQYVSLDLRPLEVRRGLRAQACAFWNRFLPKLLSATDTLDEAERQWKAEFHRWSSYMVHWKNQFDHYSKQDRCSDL

C#CCN[C@@H]1CCc2ccc(OC(=O)N(C)CCCC)cc21
IC50 (Acetylcholinesterase [1]): 11.6 µM
IC50 [2]: 150 µM
IC50 [3]: 220 µM

C#CCNC1CCc2ccc(OC(=O)N(C)CC)cc2C1 (centres undefined)
IC50 (Acetylcholinesterase [4]): 204 µM
IC50 (Butyrylcholinesterase [5]): 0.29 µM
IC50 [6]: 120 µM

COc1ccc(N(C)C(=O)Oc2ccc3c(c2)C(N)CC3)cc1 (centres undefined)
IC50 (Butyrylcholinesterase [7]): 9.91 µM
IC50 (Acetylcholinesterase [8]): 0.3 µM

CN(C)C(=O)Oc1cccc2c1C(N)CC2 (centres undefined)
IC50 (Acetylcholinesterase [9]): 0.46 µM

C#CCN[C@H]1CCc2ccc(O)cc21
IC50 [10]: 440 µM

C#CCN(C)C(C)Cc1cccc(OC(=O)N(C)C)c1 (centres undefined)
IC50 (Acetylcholinesterase [11]): 1.64 µM
IC50 (Butyrylcholinesterase [12]): 0.75 µM
IC50 [13]: 0.8 µM
IC50 [14]: 0.12 µM

C#CCN(C)C(C)Cc1cccc(O)c1 (centres undefined)
IC50 [15]: 8.9 µM
IC50 [16]: 4.8 µM

CN(C)C(=O)Oc1cccc2c1CCC2N(C)C (centres undefined)
IC50 (Acetylcholinesterase [17]): 0.013 µM
IC50 [18]: > 1000 µM
IC50 [19]: 10 µM

C#CCNCCc1cccc(OC(=O)N(C)C)c1
IC50 (Acetylcholinesterase [20]): 0.22 µM
IC50 (Butyrylcholinesterase [21]): 0.21 µM
IC50 [22]: 24 µM
IC50 [23]: 2.7 µM

C#CCNC1CCc2c(OC(=O)N(C)C)cccc21 (centres undefined)
IC50 [24]: 86 µM
IC50 [25]: 0.26 µM
IC50 (Acetylcholinesterase [26]): 0.053 µM

C#CCN(C)C1CCc2c(OC(=O)N(C)CC)cccc21 (centres undefined)
IC50 (Butyrylcholinesterase [27]): 0.79 µM
IC50 (Acetylcholinesterase [28]): 14.9 µM

C#CCNC1CCc2ccc(OC(=O)NCCC)cc21 (centres undefined)
IC50 [29]: 69 µM
